Structures can show the parent of a compound that is named as a salt. No end group written: not given here. *: point of attachment. Biotin = O=C1N[C@H]2[C@H](CS[C@H]2CCCCC(=O)*)N1; Ahx = NCCCCCC(=O)O
What was measured:
BMDMs = test: Cell membrane repair: CHMP4–GFP puncta and Annexin V; type: cell-based, mouse; conditions: 2 mM EDTA + 15 µM SK56, LPS + nigericin
human blood leukocytes = test: Pyroptosis in human whole blood; type: cell-based; conditions: DSF vs PBS, LPS + nigericin-treated blood, 1 h
[1] = system: LPS-induced sepsis in mice; test: Low-dose LPS; type: in vivo, mouse; conditions: for plasma IL-1β levels: mild sepsis, at 24 h, vs saline, n = 10
How it was run: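 C57BL/6J and Gsdmd−/− mice (8–10 weeks, 50:50 female:male) were randomized, unblinded, and given LPS (O55:B5) 15 mg per kg i.p. At 16 h they received saline or test peptide 1 mg per kg i.v. Blood AST, BUN, ALT and CK were measured at day 2 (n = 6). Plasma IL-1β was measured by ELISA (n = 10).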

[2] = system: LPS-induced sepsis in mice; test: Moderate LPS; type: in vivo, mouse; conditions: at 6 h, n = 10; for plasma IL-1β levels: vs saline
How it was run: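 Sepsis was induced in wild-type mice (8–10 weeks, mixed sex) with LPS (O55:B5) 25 mg per kg i.p. At 5 h after LPS they received saline or test peptide 2 mg per kg i.v. Reference pore inhibitors were given i.p. Plasma IL-1β was measured by ELISA every 3 h up to 48 h.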

[3] = system: LPS-induced sepsis in mice; test: Severe LPS; type: in vivo, mouse; conditions: at 5 h, n = 10; for plasma IL-1β levels: vs saline
[4] = target: T1, pyroptotic cytomembranes, which contain GSDMD-NT pores (Homo sapiens, UniProt P57764); test: Biolayer interferometry, pyroptotic cytomembranes; type: binding
T1 sequence (P57764 1-275 limits assumed): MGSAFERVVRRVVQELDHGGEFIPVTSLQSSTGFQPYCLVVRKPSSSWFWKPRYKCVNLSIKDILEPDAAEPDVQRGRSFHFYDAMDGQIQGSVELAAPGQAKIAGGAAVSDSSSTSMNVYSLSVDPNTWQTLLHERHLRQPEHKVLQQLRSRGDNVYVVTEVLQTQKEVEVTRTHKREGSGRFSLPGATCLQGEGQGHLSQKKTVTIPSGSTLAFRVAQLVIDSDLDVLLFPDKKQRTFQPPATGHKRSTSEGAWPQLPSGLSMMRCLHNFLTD

Row | Molecule | proportion of Annexin V+ BMDMs (BMDMs) | secretion of IL-1β and IL-18 (human blood leukocytes) | plasma IL-1β levels [1] | plasma IL-1β levels [2] | organ damage markers in the plasma [3] | plasma IL-1β levels [3] | Kd [4] [nM] | blood biochemical markers (AST, BUN, ALT and CK) ([1]; LPS 15 mg/kg, treatment at 16 h, day 2, vs saline-treated WT mice, n = 6) | organ damage markers in the plasma [2]
1 | O=C(O)CN(CCN(CC(=O)O)CC(=O)O)CC(=O)O [EDTA] | restored the proportion of Annexin V^+ BMDMs to the level seen in BMDMs without SK56 treatment |  |  |  |  |  |  |  | 
2 | CCN(CC)C(=S)SSC(=S)N(CC)CC [DSF, disulfiram] |  | completely blocked | reduced plasma IL-1β levels | reduced plasma IL-1β levels | failed to suppress BUN but inhibited the other three organ damage markers | reduced plasma IL-1β levels |  |  | 
3 | {Biotin-Ahx-Ahx}-SLEEFAKRVVEELVKEFNLDKRQESYLEMSALIQAQMGISERIIEIVLRHAAQTLK [Biotinylated SK56] |  |  |  |  |  |  | 10.9 |  | 
4 | COc1nccnc1NS(=O)(=O)c1ccc(NC(=O)/C=C/c2ccc([N+](=O)[O-])s2)cc1 [NSA, necrosulfonamide] |  |  |  |  | lowered levels of organ damage markers | had no effect |  | inhibited AST, BUN, ALT and CK | lowered levels of organ damage markers
5 | COC(=O)/C=C/C(=O)OC [DMF, dimethyl fumarate] |  |  | reduced plasma IL-1β levels | reduced plasma IL-1β levels | lowered levels of organ damage markers | reduced plasma IL-1β levels |  |  | lowered levels of organ damage markers
